Experimental data published in ChEMBL document CHEMBL4038302, “Fibroblast Activation Protein α Activated Tripeptide Bufadienolide Antitumor Prodrug with Reduced Cardiotoxicity” (J Med Chem, 2017).
Calls of active or inactive are those of the source. The rule behind the calls is not given here.

Experiments:
Mus musculus [1] = test: Toxicity in BALB/C nude mouse xenografted with human MDA-MB-231 cells assessed as abnormal food intake at 12 umol/kg, iv administered starting on day 5 measured after day 22; type: organism-based; conditions: in vivo
MDA-MB-231 [2] = test: Antitumor activity against human MDA-MB-231 cells xenografted in BALB/C nude mouse assessed as tumor weight at 12 umol/kg, iv administered starting on day 5 measured after day 22 (reference value: 0.67 +/- 0.14 g); type: functional
In short: (§1)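 Female BALB/C mice inoculated subcutaneously in the back with 1 × 10^7 MDA-MB-231 cells in Matrigel–PBS (1:1). From day 5, daily iv dosing in 5% Solutol-HS15 vehicle, with a vehicle control group. Tumours measured by caliper every 2 days (v = 0.5 × a × b²); tumour weight as mean ± SEM, n = 6, one-way ANOVA with Tukey's test.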

Prolyl endopeptidase FAP [3] = molecular target: T1, Prolyl endopeptidase FAP (Homo sapiens, UniProt Q12884); test: (§2) Prodrug activation assessed as recombinant human FAP-alpha mediated (S)-((3S,5R,8R,9S,10S,11S,13R,14S,17R)-11,14-dihydroxy-10,13-dimethyl-12-oxo-17-(2-oxo-2H-pyran-5-yl)hexadecahydro-1H-cyclopenta[a]phenanthren-3-yl) 2-amino-3-(1H-indol-3-yl)propanoate formation at 40 umol/L after 6 hrs in presence of FAP-alpha inhibitor talabostat by UPLC-MS/MS analysis; conditions: 40 µM
T1 sequence (Q12884 whole entry): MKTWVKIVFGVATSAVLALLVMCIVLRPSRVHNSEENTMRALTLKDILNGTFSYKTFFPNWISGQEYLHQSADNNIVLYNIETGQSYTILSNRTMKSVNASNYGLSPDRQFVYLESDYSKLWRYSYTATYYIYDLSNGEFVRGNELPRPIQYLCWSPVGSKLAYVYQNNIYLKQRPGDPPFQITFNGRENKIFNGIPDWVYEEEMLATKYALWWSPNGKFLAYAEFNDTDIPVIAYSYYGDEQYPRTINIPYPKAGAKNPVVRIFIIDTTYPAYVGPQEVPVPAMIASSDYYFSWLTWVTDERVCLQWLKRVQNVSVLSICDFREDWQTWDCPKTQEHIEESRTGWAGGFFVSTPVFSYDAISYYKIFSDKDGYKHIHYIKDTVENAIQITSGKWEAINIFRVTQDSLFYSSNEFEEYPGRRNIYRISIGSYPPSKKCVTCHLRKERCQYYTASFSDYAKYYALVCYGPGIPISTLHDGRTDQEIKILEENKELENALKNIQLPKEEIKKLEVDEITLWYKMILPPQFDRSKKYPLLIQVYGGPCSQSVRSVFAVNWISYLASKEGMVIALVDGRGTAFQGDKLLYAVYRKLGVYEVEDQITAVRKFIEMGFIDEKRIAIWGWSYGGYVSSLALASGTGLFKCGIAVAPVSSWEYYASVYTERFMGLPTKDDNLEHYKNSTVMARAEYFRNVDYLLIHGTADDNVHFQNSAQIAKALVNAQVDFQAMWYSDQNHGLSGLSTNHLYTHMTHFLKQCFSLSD
In short: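 Prodrug at 40 μmol/L incubated with rhFAPα at 0.45 μg/mL in 0.2 mL buffer at 37 °C for 6 h, with bufalin at 2 μmol/L as internal standard. Stopped with acetonitrile and spun at 18 000g for 15 min. Released active form measured by UPLC-MS/MS via peak-area ratio against a standard curve of 0.625–40 μmol/L.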

MDA-MB-231 [4] = test: Antiproliferative activity against human MDA-MB-231 cells transfected with human FAP-alpha incubated for 48 hrs by MTT assay; type: functional, cell-based; conditions: MDA-MB-231, 48 h
In short: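 Cells grown in DMEM with 10% FBS and 1% penicillin-streptomycin at 37 °C, 5% CO2; 10% heat-inactivated FBS used during cytotoxicity testing to exclude serum FAP activity. Viability read by MTT; IC50 as mean ± SEM of at least three independent experiments. Transfected lines were made from MDA-MB-231 with human FAPα plasmid or empty pCMV6-Entry vector and checked by Western blot at 48 h.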

Mus musculus [5] = test: Cardiotoxicity in BALB/C nude mouse xenografted with human MDA-MB-231 cells assessed as change in LDH level at 12 umol/kg, iv administered starting on day 5 measured after day 22; type: toxicity, organism-based; conditions: in vivo
In short: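 Serum from xenograft mice given daily iv doses in 5% HS15: blood taken by cardiac puncture before sacrifice and spun at 3000 rpm for 20 min at 4 °C. D-LDH activity measured with a colorimetric kit. Mean ± SEM, n = 6; one-way ANOVA with Tukey's test against the 5% HS15 control.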

[6] = Ratio of invivo prodrug activation in tumor of BALB/C nude mouse xenografted with human MDA-MB-231 cells assessed as FAP-alpha mediated (S)-((3S,5R,8R,9S,10S,11S,13R,14S,17R)-11,14-dihydroxy-10,13-dimethyl-12-oxo-17-(2-oxo-2H-pyran-5-yl)hexadecahydro-1H-cyclopenta[a]phenanthren-3-yl) 2-amino-3-(1H-indol-3-yl)propanoate formation in absence of talabostat to FAP-alpha mediated (S)-((3S,5R,8R,9S,10S,11S,13R,14S,17R)-11,14-dihydroxy-10,13-dimethyl-12-oxo-17-(2-oxo-2H-pyran-5-yl)hexadecahydro-1H-cyclopenta[a]phenanthren-3-yl) 2-amino-3-(1H-indol-3-yl)propanoate formation in presence of talabostat at 40 umol/L by LC-MS/MS analysis; parameters: species or system Neoplasm
Prolyl endopeptidase FAP [7] = molecular target: T1, Prolyl endopeptidase FAP; test: as §2, with “formation by measuring intrinsic clearance” for “formation”, “[…]” for “hrs in presence of FAP-alpha inhibitor talabostat”; conditions: 40 µM
Mus musculus [8] = test: Toxicity in BALB/C nude mouse xenografted with human MDA-MB-231 cells assessed as abnormal behavioral at 12 umol/kg, iv administered starting on day 5 measured after day 22; type: organism-based; conditions: in vivo
MDA-MB-231 [9] = test: Antitumor activity against human MDA-MB-231 cells xenografted in BALB/C nude mouse assessed as decrease in tumor weight at 4 umol/kg, iv administered starting on day 5 measured after day 22; type: functional, organism-based; in short: as §1

## C[C@]12CC[C@H](OC(=O)[C@H](Cc3c[nH]c4ccccc34)NC(=O)[C@@H]3CCCN3C(=O)CNC(=O)OCc3ccccc3)C[C@H]1CC[C@@H]1[C@@H]2[C@H](O)C(=O)[C@]2(C)[C@@H](c3ccc(=O)oc3)CC[C@]12O
Mus musculus [1]
  Activity: Non-Toxic
MDA-MB-231 [2]
  Activity: 0.43 g
Prolyl endopeptidase FAP [3]
  Drug metabolism: Metabolite_Notdetected
MDA-MB-231 [4]
  IC50: 11.7 nM
Mus musculus [5]
  Activity: Non-Toxic
[6]
  Ratio: 20
Prolyl endopeptidase FAP [7]
  CL: 65890 µL/min/mg
Mus musculus [8]
  Activity: Non-Toxic
MDA-MB-231 [9]
  Activity: Active
